Experiments:
Integrin alpha-4/beta-1 [1] = molecular target: T1, Integrin alpha-4/beta-1 (Homo sapiens, UniProt P05556+P13612); test: Inhibition of Alpha4-beta1 integrin in Jurkat cells (Not active); assay type: cell-based
Outline: (§1)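 Calcein-labelled Jurkat cells were allowed to bind human recombinant sVCAM-1 in the presence of serial dilutions of compound, giving IC50. Values are means ± standard error of the number of independent experiments.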

Integrin alpha-4/beta-1 [2] = molecular target: T1, Integrin alpha-4/beta-1; test: Inhibition of VCAM binding to Alpha4-beta1 integrin of human eosinophil cell; assay type: protein-complex assay
Integrin alpha-4/beta-1 [3] = molecular target: T1, Integrin alpha-4/beta-1; test: Inhibition of Alpha4-beta1 integrin in Jurkat cells; assay type: cell-based; outline: as §1
Integrin alpha-4/beta-1 [4] = molecular target: T1, Integrin alpha-4/beta-1; test: Inhibition of human recombinant sVCAM-1 binding to alpha4-beta1 integrin (VLA-4) in ELISA; assay type: protein-complex assay

T1 sequence (P05556 whole entry): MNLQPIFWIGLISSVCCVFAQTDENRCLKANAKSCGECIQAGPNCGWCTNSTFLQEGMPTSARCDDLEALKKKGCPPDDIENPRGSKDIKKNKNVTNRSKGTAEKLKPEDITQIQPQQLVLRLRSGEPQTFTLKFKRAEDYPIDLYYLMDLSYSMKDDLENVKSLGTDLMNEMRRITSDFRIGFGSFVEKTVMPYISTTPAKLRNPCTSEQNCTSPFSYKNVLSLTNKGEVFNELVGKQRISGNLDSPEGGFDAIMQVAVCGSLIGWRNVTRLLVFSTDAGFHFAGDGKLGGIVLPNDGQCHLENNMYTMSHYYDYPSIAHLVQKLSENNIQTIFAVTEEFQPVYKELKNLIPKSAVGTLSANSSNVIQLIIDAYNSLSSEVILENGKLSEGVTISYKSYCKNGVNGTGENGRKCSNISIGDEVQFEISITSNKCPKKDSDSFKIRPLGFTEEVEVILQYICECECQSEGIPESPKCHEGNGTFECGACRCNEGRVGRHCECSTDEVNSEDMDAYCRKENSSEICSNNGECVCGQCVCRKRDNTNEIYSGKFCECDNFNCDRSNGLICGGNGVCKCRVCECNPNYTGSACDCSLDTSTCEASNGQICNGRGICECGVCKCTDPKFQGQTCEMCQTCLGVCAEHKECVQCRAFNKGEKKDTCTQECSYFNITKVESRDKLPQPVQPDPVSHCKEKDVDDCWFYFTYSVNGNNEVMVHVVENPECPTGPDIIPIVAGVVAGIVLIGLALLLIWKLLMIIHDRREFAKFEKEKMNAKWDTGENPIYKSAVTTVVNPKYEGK
T1 sequence (P13612 whole entry): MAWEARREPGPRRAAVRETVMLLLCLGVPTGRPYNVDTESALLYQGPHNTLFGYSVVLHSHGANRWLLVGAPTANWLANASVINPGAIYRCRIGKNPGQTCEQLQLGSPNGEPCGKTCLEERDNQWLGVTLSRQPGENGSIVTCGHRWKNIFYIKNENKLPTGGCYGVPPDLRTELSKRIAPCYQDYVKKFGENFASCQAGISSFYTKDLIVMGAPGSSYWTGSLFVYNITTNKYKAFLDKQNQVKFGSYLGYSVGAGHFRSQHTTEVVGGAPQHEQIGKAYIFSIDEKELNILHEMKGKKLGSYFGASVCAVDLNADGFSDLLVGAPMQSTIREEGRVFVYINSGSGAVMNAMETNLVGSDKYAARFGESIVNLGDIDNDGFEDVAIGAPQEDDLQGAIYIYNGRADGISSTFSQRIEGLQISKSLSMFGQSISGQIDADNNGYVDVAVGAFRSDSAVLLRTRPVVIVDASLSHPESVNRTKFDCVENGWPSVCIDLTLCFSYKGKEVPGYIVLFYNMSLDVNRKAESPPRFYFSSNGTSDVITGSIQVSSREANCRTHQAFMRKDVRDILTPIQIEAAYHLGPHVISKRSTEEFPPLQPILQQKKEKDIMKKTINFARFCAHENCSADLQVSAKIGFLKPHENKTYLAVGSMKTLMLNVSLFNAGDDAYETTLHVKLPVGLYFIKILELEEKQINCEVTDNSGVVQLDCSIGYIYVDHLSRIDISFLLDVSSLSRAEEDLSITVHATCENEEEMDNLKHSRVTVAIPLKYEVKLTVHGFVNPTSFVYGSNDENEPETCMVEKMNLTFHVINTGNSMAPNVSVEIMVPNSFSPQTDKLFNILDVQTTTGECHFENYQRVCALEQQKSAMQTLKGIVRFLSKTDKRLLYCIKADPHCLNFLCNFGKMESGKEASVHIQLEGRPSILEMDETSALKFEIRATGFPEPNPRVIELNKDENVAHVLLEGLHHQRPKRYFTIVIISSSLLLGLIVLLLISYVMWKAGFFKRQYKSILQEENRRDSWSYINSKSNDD

Row | SMILES | IC50 (Integrin alpha-4/beta-1 [1]) | IC50 (Integrin alpha-4/beta-1 [2]) | IC50 (Integrin alpha-4/beta-1 [3]) | IC50 (Integrin alpha-4/beta-1 [4])
1 | Cc1ccccc1NC(=O)Nc1ccc(CC(=O)N[C@@H](CC(C)C)c2cc(-c3cccc(C(=O)O)c3)on2)cc1 | Not Active |  |  | 
2 | Cc1ccccc1NC(=O)Nc1ccc(CC(=O)N[C@@H](CC(C)C)c2ncc(CC(=O)O)s2)cc1 |  |  | 2.4 µM | 
3 | Cc1ccccc1NC(=O)Nc1ccc(CC(=O)N[C@@H](CC(C)C)c2ncc(CCC(N)=O)s2)cc1 |  |  |  | Not Active
4 | Cc1ccccc1NC(=O)Nc1ccc(CC(=O)N[C@@H](CC(C)C)c2nc(CCC(=O)O)cs2)cc1 |  |  | 2.04 µM | 
5 | Cc1ccccc1NC(=O)Nc1ccc(CC(=O)N[C@@H](CC(C)C)c2cc(CCCC(=O)O)on2)cc1 |  |  | 1.8 µM | 
6 | Cc1ccccc1NC(=O)Nc1ccc(CC(=O)N[C@@H](CC(C)C)c2cc(-c3ccccc3C(=O)O)on2)cc1 | Not Active |  |  | 

Now from value to molecule:

Row | IC50 (Integrin alpha-4/beta-1 [1]) | IC50 (Integrin alpha-4/beta-1 [2]) | IC50 (Integrin alpha-4/beta-1 [3]) | IC50 (Integrin alpha-4/beta-1 [4]) | SMILES
7 |  | 0.495 µM | 0.088 µM |  | Cc1ccccc1NC(=O)Nc1ccc(CC(=O)N[C@@H](CC(C)C)C2=NOC(CCC(=O)O)C2)cc1 (stereo partly drawn)
8 |  | 0.143 µM | 0.027 µM |  | Cc1ccccc1NC(=O)Nc1ccc(CC(=O)N[C@@H](CC(C)C)c2cc(CCC(=O)O)on2)cc1
9 |  | 0.18 µM | 0.016 µM |  | Cc1ccccc1NC(=O)Nc1ccc(CC(=O)N[C@@H](CC(C)C)c2ncc(CCC(=O)O)s2)cc1
10 |  | 0.171 µM | 0.045 µM |  | Cc1ccccc1NC(=O)Nc1ccc(CC(=O)N[C@@H](CC(C)C)c2ncc(CCC(=O)O)o2)cc1
11 |  | 0.001 µM | 0.00069 µM |  | COc1cc(CC(=O)N[C@@H](CC(C)C)c2cc(CCC(=O)O)on2)ccc1NC(=O)Nc1ccccc1C
12 |  | 0.347 µM | 0.067 µM |  | Cc1ccccc1NC(=O)Nc1ccc(CC(=O)N[C@@H](CC(C)C)C2=NOC(CCC(=O)O)(CCC(=O)O)C2)cc1

Reference: ChEMBL document CHEMBL1133975, “Isoxazolyl, oxazolyl, and thiazolylpropionic acid derivatives as potent alpha(4)beta(1) integrin antagonists” (Bioorg Med Chem Lett, 2001)
